From PubChem BioAssay come the findings set out here.

Activity calls are given as the source filed them.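 The calls were made as follows, unless noted: active = NADPH fluorescence slope more negative than the mean of all samples by about 3 SD, 99.7% confidence; inactive = the rest.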 Where a SMILES comes first, the peptide text is derived from it. The star is where a group is joined. Boc = CC(C)(C)OC(=O)*

Test [1] in a line: inhibitors of TNFa-induced NFkB p65 translocation, primary screen, imaging, HUVEC, MLSMR starter and 10KST1 sets (AID 438;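 active = inhibition above 20% together with a positive visual image hit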;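 also: compound added about 3h40 before a 20 min TNFalpha stimulation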;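 as to inhibition: signal is the nuclear over cytoplasmic p65 intensity ratio per well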). As to conditions: HUVEC TNFa-induced p65 nuclear translocation; cell count: measured here: nuclei count (cytotoxicity indicator), at 2.08 µM; inhibition: at 2 µM, stronger effect = higher value, 0% TNFa-plus-vehicle, 100% no-TNFa wells.
A short description of test [2]: inhibitors of mutant huntingtin aggregation, primary screen, imaging, exon1htt(103Q)mCFP cells, high-content imaging (AID 483;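 active = visual image review flags a hit and inhibition of aggregation exceeds 20%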;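 also: compound exposure lasted 3 days before fixation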;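 as to nuclei count: percent of the per-plate median nuclei count of sample wells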). The following applies: exon1htt(103Q)mCFP cell line, aggregate imaging, at 2 µM; inhibition of aggregation: stronger effect = higher value; nuclei count: measured here: cell count, toxicity.
Test [3] is described as follows: inhibitors of E-selectin induction by TNFa, primary screen, imaging, HUVEC, immunofluorescence, MLSMR starter and 10KST1 sets (AID 487;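 active = visually confirmed hit in the image check and inhibition above 20%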;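 as to inhibition: signal is fraction of cell area covered by stained E-selectin grains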;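 as to nuclei count: 100% = median nuclei count of all wells on the same plate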). As to conditions: HUVEC TNFalpha-induced E-selectin immunofluorescence imaging, at 2 µM; inhibition: stronger effect = higher value; nuclei count: measured here: cell number, toxicity.
The target in test [4] is Voltage-gated potassium channel subunit beta-2 (Rattus norvegicus) (UniProt P62483). Description: KvBeta enzyme negative modulators, primary screen, biochemical, NADPH fluorescence (AID 622;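 active = fluorescence slope higher than the sample average by over 3 SD, cut at about -0.22 in these data, passing the limit was not always enough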;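 also: slope of raw intensity against log time taken from 70 to 1610 s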). The following applies: recombinant KvBeta, 4-cyanobenzaldehyde reduction, at 10 µM, stronger effect = higher value.
Test [5] shares this target. Description: KvBeta positive modulators, primary screen, biochemical, NADPH fluorescence (AID 623).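 Also: fluorescence intensity change per second fitted from 20 to 320 s.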 The following applies: Recombinant KvBeta, NADPH fluorescence decrease slope, 10 min; at 10 µM; stronger effect = lower value.
The target in test [6] is Muscarinic acetylcholine receptor M4 (Homo sapiens) (UniProt P08173). Briefly: compounds altering M4/GIRK thallium flux, either direction, primary screen, M4 allosteric agonist project, cell-based, HEK293 M4/GIRK, BTC-AM (AID 625;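 active = fluorescence slope after compound addition differing from the mean of all tested samples at 99.7% confidence, mostly higher but some lower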;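 also: thallium influx through GIRK channels coupled to M4 in HEK293 cells with BTC-AM dye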). As to conditions: at 10 µM, actives lie on both sides. In outline: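 Material: M4/GIRK1/GIRK2 stable HEK293 cell line. Medium: pH 7.3 thallium assay buffer. Dosing: single compound concentration, 10 µM final. Schedule: 1 h dye loading, 2 min kinetic read. Measured by: kinetic fluorescence with BTC-AM dye. Read-out: post-addition slope, 15–24 s, of baseline-normalized fluorescence. Benchmarks: carbachol and DMSO controls.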

A short description of test [7]: inhibitors of Sendai virus-induced IRF3 signaling, primary screen, TLR/RLR signaling modifier project, cell-based, Sendai virus stimulus, luciferase, 10K MLSCN set (AID 602276;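 active = inhibition at or above 50% at 10 µM; inactive = inhibition below 50%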;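 also: firefly luciferase from ISG56 promoter only with Renilla not read in this screen; 0% = Sendai virus plus DMSO and 100% = medium plus DMSO without virus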). The following applies: HEK293 RL24 IRF3 luciferase reporter, at 10 µM, stronger effect = higher value.
The nature of test [8]: inhibitors of poly I:C-induced TLR3 signaling, primary screen, cell-based, poly I:C stimulus, luciferase, 10K MLSCN set (AID 602277;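 active = inhibition of the reporter signal at or above 50%; inactive = inhibition below 50%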). As to conditions: HEK293-TLR3 RL24 IRF3 luciferase reporter, at 10 µM, stronger effect = higher value.

Sequence of Muscarinic acetylcholine receptor M4 (Homo sapiens) (P08173 whole entry, looked up): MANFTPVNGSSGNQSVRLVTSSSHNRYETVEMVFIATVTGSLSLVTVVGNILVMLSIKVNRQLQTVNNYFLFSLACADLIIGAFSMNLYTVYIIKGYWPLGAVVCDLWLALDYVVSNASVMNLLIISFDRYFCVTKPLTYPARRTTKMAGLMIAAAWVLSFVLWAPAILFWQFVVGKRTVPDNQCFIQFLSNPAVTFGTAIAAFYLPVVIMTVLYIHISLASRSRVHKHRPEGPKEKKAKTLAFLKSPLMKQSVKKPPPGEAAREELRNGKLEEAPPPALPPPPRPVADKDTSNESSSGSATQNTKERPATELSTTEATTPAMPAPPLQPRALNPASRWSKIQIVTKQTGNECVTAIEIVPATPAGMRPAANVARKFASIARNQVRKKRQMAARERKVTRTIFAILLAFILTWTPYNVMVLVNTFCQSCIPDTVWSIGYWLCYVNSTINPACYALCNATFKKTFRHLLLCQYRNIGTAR
Sequence of Voltage-gated potassium channel subunit beta-2 (Rattus norvegicus) (P62483 whole entry, looked up): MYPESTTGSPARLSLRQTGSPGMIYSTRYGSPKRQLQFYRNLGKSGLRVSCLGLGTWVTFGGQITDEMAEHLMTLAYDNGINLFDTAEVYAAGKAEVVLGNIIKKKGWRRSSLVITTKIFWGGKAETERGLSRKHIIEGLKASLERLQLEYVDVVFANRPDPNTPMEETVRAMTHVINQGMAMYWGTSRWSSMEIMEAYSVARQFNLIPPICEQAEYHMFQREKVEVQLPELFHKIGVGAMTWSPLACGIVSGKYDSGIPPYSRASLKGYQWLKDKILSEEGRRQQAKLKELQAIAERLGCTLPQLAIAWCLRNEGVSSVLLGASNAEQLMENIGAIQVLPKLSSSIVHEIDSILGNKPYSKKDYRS

Regarding `CCCOc1ccc(-c2nnn(CC(=O)Nc3cccc(C(=O)OC)c3)n2)cc1`, the cell count in test [1] was 380. Also, the inhibition was -2.1% (inactive) in test [1], -27.4% (inactive) in test [3], 11.3% (inactive) in test [7] and -4.78% (inactive) in test [8]. Besides, the inhibition of aggregation in test [2] is -8.7% (inactive). The nuclei count worked out at 109% in test [2] and 112% in test [3]. For the same compound, the values for the fluorescence slope in test [4] and in test [6] were -0.503 (inactive) and 0.00964 (inactive), respectively. Further, the NADPH fluorescence slope in test [5] was 0.000154 (inactive).

Consider `O=C1CCCc2c1cc(C(=O)NCc1ccco1)c(=O)n2-c1ccc(Cl)cc1`, for which the cell count in test [1] is 220. Besides, the inhibition in test [1] was 0.8% (inactive); in test [3] it was 37.1% (inactive); in test [7] it was 10.8% (inactive); in test [8], 3.62% (inactive). Also, the inhibition of aggregation in test [2] is 5.3% (inactive). Besides, the nuclei count is 91.5% in test [2] and 80% in test [3]. In addition, the fluorescence slope in test [4] was -0.52 (inactive); in test [6], 0.0047 (inactive). In addition, the NADPH fluorescence slope in test [5] is -5.7e-05 (inactive).

Take `CCc1cc(-c2[nH]ncc2-c2ccc3c(c2)OCO3)c(O)cc1O`: the cell count in test [1] stood at 511. Further, the inhibition is 0.5% (inactive) in test [1], -11.5% (inactive) in test [3], 14% (inactive) in test [7] and -66.6% (inactive) in test [8]. Also, in test [2], the inhibition of aggregation is 26% (inactive). The results for the nuclei count in test [2] and in test [3] were 97.8% and 111%, respectively. Moreover, the fluorescence slope is -0.572 (inactive) in test [4] and 0.00533 (inactive) in test [6]. The NADPH fluorescence slope in test [5] was 3.5e-05 (inactive).

With `COc1ccccc1OC(=O)c1ccc2nsnc2c1`, in test [1], the cell count came out at 623. The inhibition in test [1] is -11.4% (inactive); in test [3], -75.4% (inactive); in test [7], 9.79% (inactive); in test [8] it was 99.7% (active). For the same compound, the inhibition of aggregation in test [2] was 25% (inactive). Also, the nuclei count turned out to be 87.8% in test [2] and 103% in test [3]. Moreover, the values for the fluorescence slope in test [4] and in test [6] were -0.585 (inactive) and 0.00471 (inactive), respectively. Besides, the NADPH fluorescence slope in test [5] was -5.9e-05 (inactive).

Consider `Cc1nc2ccc(S(=O)(=O)NCC(=O)O)cc2s1`, for which, in test [1], the cell count was determined as 423. Moreover, the inhibition was 5.2% (inactive) in test [1], -56.1% (inactive) in test [3], -1.77% (inactive) in test [7] and 13% (inactive) in test [8]. The inhibition of aggregation in test [2] is -3% (inactive). Also, the nuclei count in test [2] is 110%; in test [3], 118%. Besides, the results for the fluorescence slope in test [4] and in test [6] were -0.45 (inactive) and 0.00579 (inactive), respectively. Further, the NADPH fluorescence slope in test [5] is 4.8e-05 (inactive).

On to `Cc1cccc(N(C)C(=O)c2coc(=O)c3ccccc23)c1`, for which the cell count in test [1] is 199. Besides, the inhibition in test [1] was -0.8% (inactive); in test [3], -1.9% (inactive); in test [7], 14.1% (inactive); in test [8], 26.6% (inactive). Also, the inhibition of aggregation in test [2] was -9.3% (inactive). For the same compound, the nuclei count in test [2] came out at 105%; in test [3], 104%. For the same compound, the fluorescence slope was -0.563 (inactive) in test [4] and 0.00467 (inactive) in test [6]. Moreover, the NADPH fluorescence slope in test [5] is 1.4e-05 (inactive).

On to `CC1CCCC(NC(=O)CN2CCN(Cc3ccc(Cl)cc3)C2=O)C1C` (stereo not drawn), for which the cell count in test [1] worked out at 512. Also, the inhibition is -6% (inactive) in test [1], -27.1% (inactive) in test [3], 14.7% (inactive) in test [7] and 20.9% (inactive) in test [8]. Besides, the inhibition of aggregation in test [2] is -24.6% (inactive). Further, the nuclei count in test [2] was 58.8%; in test [3], 98%. Moreover, the fluorescence slope in test [4] was -0.553 (inactive); in test [6], 0.00646 (inactive). Besides, the NADPH fluorescence slope in test [5] was -3.7e-05 (inactive).

For the compound `Cn1cnnc1Sc1nc2c(c(=O)n(C)c(=O)n2C)n1C`, the cell count in test [1] amounted to 613. Further, the inhibition in test [1] is -33.7% (inactive); in test [3], -50.7% (inactive); in test [7], -1.17% (inactive); in test [8] it was 9.62% (inactive). Besides, the inhibition of aggregation in test [2] was 11.6% (inactive). The values for the nuclei count in test [2] and in test [3] were 90.4% and 100%, respectively. The figures for the fluorescence slope in test [4] and in test [6] were -0.547 (inactive) and 0.00524 (inactive), respectively. Moreover, the NADPH fluorescence slope in test [5] was 2.3e-05 (inactive).

For `Cc1cc(-c2nc3ncccc3o2)ccc1N`, the cell count in test [1] came to 306. The inhibition was -8.9% (inactive) in test [1], -35.5% (inactive) in test [3], -34.7% (inactive) in test [7] and -101% (inactive) in test [8]. The inhibition of aggregation in test [2] was 23.3% (inactive). Further, the values for the nuclei count in test [2] and in test [3] were 102% and 99.8%, respectively. The fluorescence slope was -0.0237 (inactive) in test [4] and 0.00386 (inactive) in test [6]. Besides, the NADPH fluorescence slope in test [5] was 9.6e-08 (inactive).

As to `CCN1CCN(Cc2ccccc2NC(=O)Nc2ccc(C)cc2)CC1`, the cell count in test [1] was determined as 258. For the same compound, the inhibition in test [1] was -3.1% (inactive); in test [3] it was -23.4% (inactive); in test [7], -27.3% (inactive); in test [8], -69.1% (inactive). Moreover, the inhibition of aggregation in test [2] is 21.9% (inactive). The figures for the nuclei count in test [2] and in test [3] were 41.1% and 94%, respectively. For the same compound, the values for the fluorescence slope in test [4] and in test [6] were -0.487 (inactive) and 0.00496 (inactive), respectively. Besides, the NADPH fluorescence slope in test [5] was -6.3e-07 (inactive).

For `O=C(Cc1ccc(S(=O)(=O)N2CCCC2)s1)Nc1nc2c(s1)CCCC2`, the cell count in test [1] came to 577. For the same compound, the inhibition in test [1] is 22.2% (inactive); in test [3] it was 18.1% (inactive); in test [7], -11% (inactive); in test [8], -53.9% (inactive). Moreover, the inhibition of aggregation in test [2] was 25.3% (inactive). Further, the nuclei count came to 94.3% in test [2] and 71.4% in test [3]. Besides, the results for the fluorescence slope in test [4] and in test [6] were -0.574 (inactive) and 0.00565 (inactive), respectively. The NADPH fluorescence slope in test [5] is -5.6e-05 (inactive).

Regarding `CCC(C)c1ccc(NC(=O)C2CC2)cc1` (stereo not drawn), the cell count in test [1] worked out at 466. In addition, the inhibition is -11.6% (inactive) in test [1], -74.9% (inactive) in test [3], -20.4% (inactive) in test [7] and -80.1% (inactive) in test [8]. Moreover, the inhibition of aggregation in test [2] is -13.6% (inactive). Further, the nuclei count in test [2] came out at 110%; in test [3], 118%. Besides, the fluorescence slope was -0.569 (inactive) in test [4] and 0.00602 (inactive) in test [6]. Also, in test [5], the NADPH fluorescence slope was -4.3e-05 (inactive).

Turning to `CC(C)CC(NC(=O)OC(C)(C)C)C(=O)NC(C(=O)NC(C)C(N)=O)C(C)C` (stereo not drawn) (Boc-Leu-Val-Ala-NH2; configuration not given here), in test [1], the cell count came out at 342. In addition, the inhibition is 4.6% (inactive) in test [1], -20.6% (inactive) in test [3], -9.68% (inactive) in test [7] and 17.1% (inactive) in test [8]. Also, the inhibition of aggregation in test [2] was 4.4% (inactive). Also, the nuclei count in test [2] was 116%; in test [3], 117%. Also, the fluorescence slope in test [4] is -0.573 (inactive); in test [6], 0.00562 (inactive). For the same compound, the NADPH fluorescence slope in test [5] is -1.3e-05 (inactive).
